Consider one compound from ChEMBL document CHEMBL3259545, “Novel pyrrolobenzoxaboroles: design, synthesis, and biological evaluation against Trypanosoma brucei” (Eur J Med Chem, 2014).

In brackets after ≈: the same amount, converted by molar mass. Activity calls are given as the source filed them. The calls are words filed in the database; no cut-off is given here.

Test [1] concerns Trypanosoma brucei brucei. Description: Antitrypanosomal activity against Trypanosoma brucei brucei 427 after 72 hrs by alamar blue assay. The format is functional, organism-based. As to conditions: Trypanosoma brucei, 427, 72 h. Summed up: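 Bloodstream T. b. brucei 427 kept in log phase in HMI-9 with 10% FBS, 10% Serum Plus and penicillin/streptomycin, subcultured every 2–3 days. Final density 1.0 × 10⁵/mL with 0.4% DMSO, exposed to serially diluted compounds for 72 h at 37 °C, 5% CO₂. Resazurin added for another 2–4 h, fluorescence read at ex 544/em 590 nm. IC50 from sigmoidal fits of triplicate points.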
In general terms: Alamar Blue is a resazurin reagent that responds to reducing activity.

The test system of the next test is L929. The test can be described thus: Cytotoxicity against mouse L929 cells assessed as cell viability after 72 hrs by alamar blue assay. The format is cell-based. As to conditions: L929, 72 h. Summed up:
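L929 mouse fibroblasts grown in DMEM with 10% FBS and 1% penicillin/streptomycin, kept sub-confluent. Seeded from a 1 × 10⁴/mL suspension, attached overnight, then medium renewed and DMSO-diluted compounds added. Incubated 72 h at 37 °C, 5% CO₂. Resazurin added for another 3–4 h, fluorescence read at ex 544/em 590 nm.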

Test [2] relates to Trypanosoma brucei brucei. Description: Trypanocidal activity against bloodstream stage of Trypanosoma brucei brucei infected in acute BALB/c mouse assessed as extension of animal survival at 50 mg/kg, ip bid administered for 5 days initiated 24 hrs post infection. The format is functional, organism-based. On the set-up: dose 50 mg/kg. In short, it runs like this:
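Female BALB/c mice infected i.p. with 600 T. b. brucei 221 parasites. Starting 24 h after infection, compounds were given i.p. at 50 mg/kg twice daily for 5 days, in 5% ethanol/45% water/50% PEG400. Untreated mice served as controls. Parasitemia was checked by trypan-blue-stained tail-vein blood smears every other day for ten days, then weekly, with survival followed to day 30.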

In general, IC50 refers to the midpoint of a concentration-inhibition curve.

With `CCc1ccc(C(=O)c2ccn(-c3ccc4c(c3)B(O)OC4)c2)cc1`, the results for the IC50 (in test [1]; with L929) were 0.07 µg/mL (≈ 0.211 µM) and > 10 µg/mL, respectively. The result in test [2] was Active.
